Bioassay records (PubChem BioAssay)
Hits are enriched below; roughly 4.5% of the tested compounds scored in any of these assays.
GPR7 antagonist: GPR7 receptor antagonists, primary screen, cell-based, fluorescence, single concentration. Neuropeptides B/W receptor type 1 (Homo sapiens), P48145. GPR7-expressing cells, fluorescence antagonist assay. inhibition, % at 4.4 µM. 1.1% of 290,000 active. AID 1861, 2009; in the data active means inhibition above about 16%, passing the limit was not always enough;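 further: cells stimulated with the agonist NPW; 0% = agonist with vehicle and 100% = vehicle without agonist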
Target sequence (P48145 whole entry, looked up): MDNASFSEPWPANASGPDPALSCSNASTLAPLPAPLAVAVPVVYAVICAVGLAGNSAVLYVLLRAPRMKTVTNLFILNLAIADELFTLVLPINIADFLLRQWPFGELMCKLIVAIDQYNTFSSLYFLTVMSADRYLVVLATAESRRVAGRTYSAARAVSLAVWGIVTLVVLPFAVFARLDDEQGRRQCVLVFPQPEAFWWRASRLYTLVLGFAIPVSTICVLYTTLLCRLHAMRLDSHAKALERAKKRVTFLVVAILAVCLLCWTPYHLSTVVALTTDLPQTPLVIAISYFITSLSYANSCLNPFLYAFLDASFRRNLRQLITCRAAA
TAAR1 antagonist: human TAAR1 antagonists, primary screen, Fluo-8 calcium fluorescence, CHO RD-HGA16 cells | Trace amine-associated receptor 1 (Homo sapiens), Q96RJ0 | antagonist | inhibition, % at 3 µM | 1.5% of 360,000 active | AID 624466, 2012;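 active means inhibition above a per-plate cutoff, the mean inhibition of test compounds on that plate plus 3 SD, cut at about 49% in these data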;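 further: 0% = DMSO plus EC80 beta-PEA response and 100% = DMSO alone without agonist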
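Test system – hTAAR1-expressing CHO RD-HGA16 cells, Gα16-coupled · Reagent – β-PEA at EC80 concentration, post-compound challenge · Compound dosing – 3 µM, single point · Timing – 140 s kinetic read after compound, 140 s after agonist · Detection – Fluo-8 intracellular calcium dye fluorescence, real-time kinetic reads · Control set – DMSO and EC80 PEA controls · Repeats – n of 1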
TAAR1 agonist: human TAAR1 agonists, primary screen, Fluo-8 calcium fluorescence, CHO RD-HGA16 cells; Trace amine-associated receptor 1 (Homo sapiens), Q96RJ0; vehicle wells 0%, saturating PEA agonist 100%; activation, % at 3 µM; 0.99% of 360,000 active;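 active means activation above the mean activation of all test compounds in the run plus 3 SD, cut at about 38% in these data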
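test system = CHO RD-HGA16 cells carrying human TAAR1 plus Gα16 | schedule = 17-24 h seeding, 75 min 37 °C dye, 30 min RT | compound dosing = 3 µM single concentration | control set = DMSO and PEA EC100 | replicates = n 1 | signal = Fluo-8 fluorescence, 5 s baseline then 140 s kinetic read | measure = percent activation vs PEA EC100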
OX1R antag-1: OX1R (HCRTR1) antagonists, primary screen, fluorescence, CHO/OX1R cells, Fluo-8 calcium, orexin A. Fluo-8 calcium fluorescence. 0.43% of 330,000 active. inhibition, % at 5 µM;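 active means inhibition above its plate's threshold, mean inhibition of all tested compounds on the plate plus 3 SD, cut at about 37% in these data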;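 further: 0% = orexin A challenge wells and 100% = SB-334867-A antagonist wells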
Target sequence (O43613 whole entry, looked up): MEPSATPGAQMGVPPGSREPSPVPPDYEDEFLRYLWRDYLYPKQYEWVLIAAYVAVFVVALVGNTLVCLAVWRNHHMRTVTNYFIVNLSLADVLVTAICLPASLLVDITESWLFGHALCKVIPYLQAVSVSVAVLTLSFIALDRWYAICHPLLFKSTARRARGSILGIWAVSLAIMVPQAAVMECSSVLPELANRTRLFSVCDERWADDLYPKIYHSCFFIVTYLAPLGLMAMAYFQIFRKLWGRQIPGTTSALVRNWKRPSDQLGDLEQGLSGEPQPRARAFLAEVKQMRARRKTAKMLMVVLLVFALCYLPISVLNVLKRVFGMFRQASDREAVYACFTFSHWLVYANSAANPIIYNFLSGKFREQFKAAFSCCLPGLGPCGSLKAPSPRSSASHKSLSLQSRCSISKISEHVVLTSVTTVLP
CHO parental Ca: ATP-evoked calcium signal inhibitors, parental CHO, primary screen, counter-screen for OX1R antagonist project, cell-based, fluorescence, Fluo-8 calcium dye. parental CHO-K1, ATP-induced calcium, Fluo-8 fluorescence. 0.63% of 330,000 active. AID 463079, 2010. inhibition, % at 5.6 µM;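 active means inhibition above that plate's mean sample inhibition plus 3 SD, cut at about 26% in these data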;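 further: 0% = ATP-challenged DMSO wells and 100% = DMSO wells without ATP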
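Test system: untransfected parental CHO cell line; also added: ATP stimulus; dosing: 5.6 µM, single dose; signal: calcium-sensitive Fluo-8 fluorescence; measure: percent inhibition of ATP-evoked calcium rise, normalized to controls; benchmarks: low control ATP plus DMSO, high control DMSO only; replication: one well per compound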
OX1R antag-2: antagonists of human orexin 1 receptor (OX1R). Orexin/Hypocretin receptor type 1 (Homo sapiens), O43613. OX1R-expressing cells, FRET antagonist read-out. inhibition, % at 6.6 µM. 1.8% of 330,000 active. AID 485270, 2010; in the data active means inhibition mostly above about 38%, no sharp cut-off; inactive means mostly below about 40%;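 further: 0% = agonist challenge alone and 100% = reference antagonist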
TAAR1 nonsel count: nonselective antagonists in TAAR1 counter-screen cells, counter-screen for hTAAR1 antagonist project, cell-based, fluorescence, calcium | shares compounds with TAAR1 antagonist | counterscreen cell line, antagonist mode | inhibition, % at 3 µM | 77% of 2,400 active | AID 651780, 2012; in the data active means inhibition above about 22%;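 further: CHO-Ga16 host cells stimulated with ATP at an EC80 level; 0% = agonist EC80 plus vehicle and 100% = vehicle without agonist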
TAAR1 ant conf: human TAAR1 antagonists, retest of hits, confirmation, cell-based, fluorescence. shares compounds with TAAR1 antagonist. TAAR1-expressing cells, fluorescence antagonist read-out. inhibition, % at 3 µM. 40% of 2,400 active. AID 651785, 2012; in the data active means inhibition above about 49%;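 further: CHO-Ga16 host cells challenged with agonist PEA near its EC80; 0% = agonist at EC80 plus vehicle and 100% = vehicle with no agonist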
Ga16 nonsel ag: calcium activation in Ga16-expressing cells, counter-screen for TAAR1 antagonist project, cell-based, fluorescence; activation, % at 3 µM; agonist counterscreen; shares compounds with TAAR1 antagonist; 18% of 2,400 active; in the data active means activation above about 12%;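 further: 0% = vehicle wells and 100% = saturating stimulus response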
TAAR1 ag count: TAAR1 activation by candidate antagonists – cell-based, fluorescence, counter-screen for TAAR1 antagonist project; AID 651955, 2012; activation, % at 3 µM; shares compounds with TAAR1 antagonist; 2% of 2,400 active; hTAAR1 cell line, agonist mode; in the data active means activation above about 37%;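 further: CHO cells stably expressing TAAR1 with calcium dye readout; 0% = DMSO vehicle and 100% = full agonist response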
Numbers without * were called inactive; . = no result given.

SMILES	GPR7 antagonist	TAAR1 antagonist	TAAR1 agonist	OX1R antag-1	CHO parental Ca	OX1R antag-2	TAAR1 nonsel count	TAAR1 ant conf	Ga16 nonsel ag	TAAR1 ag count
COc1ccc(C(C)NC(=O)Nc2ccc(C(C)=O)cc2)cc1OC (stereo not drawn)	-9	-20	6	-21	-18	-4	.	.	.	.
CCCn1c(SCC(=O)NC2CCCCC2)nnc1-c1ccco1	-2	14	-2	-13	-15	-5	.	.	.	.
O=S(=O)(c1ccccc1Br)N(Cc1ccccc1)CC(O)COCc1ccccc1 (stereo not drawn)	.	59*	5	41	-16	36*	13	18	3	6
CCOC(=O)Cc1csc(NC(=O)c2ccc(N3CCOCC3)cc2[N+](=O)[O-])n1	.	55*	20	-1	-9	12	38*	53*	11	12
O=c1c2ccc([N+](=O)[O-])cc2ncn1CCOc1ccccc1	2	77*	16	-22	-13	68*	26*	62*	10	9
CCN(C1CCCCC1)S(=O)(=O)c1ccc(S(=O)(=O)NCCc2ccncc2)cc1	-2	22	10	-26	-17	16	.	.	.	.
Cc1ccc(/C=N/NC(=O)c2nn(C)cc2Cl)cc1	6	6	1	-15	-2	-3	.	.	.	.
Cc1ccc(C)c(S(=O)(=O)N2CCN(C(=O)Cc3sc(C)nc3-c3ccc(F)cc3)CC2)c1	.	59*	7	.	.	.	23*	37	5	1
O=C(C1CCCN(c2ncnc3c2nc2n3CCCCC2)C1)N1CCN(c2ccccc2)CC1 (stereo not drawn)	-21	52*	16	-35	-23	7	23*	36	10	18
O=C1c2ccccc2C(c2nnnn2Cc2ccccc2)N1CCc1c[nH]c2ccccc12 (stereo not drawn)	.	72*	17	.	.	.	40*	62*	10	14
Cc1ccc(CN2CCCN(Cc3c(F)cccc3Cl)S2(=O)=O)cc1	-6	32	13	-4	24	7	.	.	.	.
COc1ccc(-c2nc(C(=O)NCC3CCCO3)cc3c2[nH]c2ccccc23)cc1 (stereo not drawn)	-2	67*	3	-11	-9	22	25*	43	4	0
CCOCCCNC(=O)C(c1ccc(C)cc1)N(Cc1cccs1)C(=O)c1ccccn1 (stereo not drawn)	-15	61*	18	-4	-14	10	30*	55*	12*	13
CC(=O)Nc1cc(-c2ccc(CO)cc2)cn2c(-c3cccc(C(F)(F)F)c3)cnc12	.	70*	13	.	.	.	36*	51*	10	15
O=C1NC[C@H](c2ccccc2)OC(=O)[C@H](Cc2ccc(F)cc2)C/C=C\C[C@@H]1CC(=O)N(CCO)Cc1ccccc1	.	77*	32	18	-21	33	32*	47	9	7
Cc1ccc(NC(=O)c2ccc(N3CCOCC3)c([N+](=O)[O-])c2)cc1S(=O)(=O)N1CCOCC1	-5	68*	32	13	22	32	42*	60*	16*	13
COc1ccccc1-n1cnnc1SCC(=O)Nc1cccc(S(N)(=O)=O)c1	-8	14	-4	1	1	28	.	.	.	.
Cc1nn(CCc2nn[nH]n2)c2nc(-c3ccc(C4CCCCC4)cc3)cc(C(F)(F)F)c12	5	80*	8	33	55*	11	89*	68*	6	3
CCc1nc2c(OCCn3cccc3)cccn2c1N(C)C(=O)c1ccco1	.	-6	0	.	.	.	.	.	.	.
CCOc1ccccc1N1CC(C(=O)N(Cc2nnc(-c3ccccc3Cl)o2)C2CC2)CC1=O (stereo not drawn)	.	1	2	-6	-22	7	.	.	.	.
CCOC(=O)[C@@H]1CSCCS(=O)(=O)N1C(=O)[C@H](CC(C)C)NC(=O)OC(C)(C)C	.	-1	13	.	.	.	.	.	.	.
CCCCN(C(=O)CSc1nnc(-c2ccco2)o1)c1c(N)n(Cc2ccccc2)c(=O)[nH]c1=O	-5	-12	0	-20	-9	26	.	.	.	.
OCc1ccccc1-c1cnc2cccnn12	.	-10	0	.	.	.	.	.	.	.
CC(C)(C)OC(=O)C[C@@H]1C/C=C\C[C@@H](CC(=O)N[C@H](CO)Cc2ccccc2)C(=O)N2CCC[C@H]2COC1=O	.	67*	22	6	-8	6	30*	50*	12*	11
Cc1ccc(-c2csc(NC(=O)c3cc([N+](=O)[O-])ccc3N3CCOCC3)n2)cc1	-3	-29	0	-9	1	0	.	.	.	.
SMILES	GPR7 antagonist	TAAR1 antagonist	TAAR1 agonist	OX1R antag-1	CHO parental Ca	OX1R antag-2	TAAR1 nonsel count	TAAR1 ant conf	Ga16 nonsel ag	TAAR1 ag count
COc1ccc(CCNC(=O)Nc2nc(CN)cs2)cc1OC	.	0	0	.	.	.	.	.	.	.
O=C1OC(c2ccccc2)(c2cc(Br)ccc2O)c2ccccc21 (stereo not drawn)	.	63*	8	.	.	.	28*	46	6	21
Cc1ccc(C)c(S(=O)(=O)N(C)c2ccc(OC(=O)C3CCN(C(=O)Nc4ccccc4)CC3)cc2)c1	.	10	9	.	.	.	.	.	.	.
Cc1nnc(SCc2ccc(C(=O)O)cc2)s1	-1	-22	4	-15	-7	15	.	.	.	.
COCCN(C(=O)CSc1nnc(-c2ccc(C)c(C)c2)o1)c1c(N)n(CC(C)C)c(=O)[nH]c1=O	.	-30	0	-7	-7	34	.	.	.	.
CC(=O)N1N=C(c2cccc(O)c2)CC1c1cccs1 (stereo not drawn)	-4	71*	16	.	.	.	18	44	7	12
C=CCc1cc(/C=C/c2nc(O)c([N+](=O)[O-])c(=O)[nH]2)cc(OC)c1O	-1	-10	7	-7	7	74	.	.	.	.
COC(=O)C1=COC(OC2OC(CO)C(O)C(O)C2O)C2C(C)CC(=O)C12 (stereo not drawn)	.	1	1	.	.	.	.	.	.	.
Cc1cc(C)n2nc(SCC(=O)Nc3ccc(F)c(F)c3F)nc2n1	.	2	0	-24	-7	1	.	.	.	.
